Compound activity deposited in PubChem by The Scripps Research Institute Molecular Screening Center.
zfTRPN1 agonist – agonists of zebrafish TRPN1 channel | activation, % at 3 µM | HEK293 zebrafish TRPN1-YFP, Fluo-8 calcium fluorescence; 100% = response to 87 µM carbachol | AID 1424 | hit rate 0.18% among 220,000;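 active = activation above its plate's cutoff, the mean activation of test wells on that plate plus 3 SD, cut at about 19% in these data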
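Control set: carbachol 87 µM as high control, DMSO as low control; system: HEK293 stable line with zebrafish TRPN1-YFP; read-out: % activation versus carbachol response; detection: intracellular calcium fluorescence with Fluo-8; doses: single test compound dose, 3 µM nominal, 0.3% DMSO; schedule: dye 1 h 37 °C plus 30 min RT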
OXTR agonist – activates the human oxytocin receptor | CHO-OTR cells, Fluo-8 calcium fluorescence; normalized: DMSO 0%, oxytocin 100% | AID 2435 | activation, % at 3 µM | hit rate 0.32% among 320,000;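 active = activation above the mean of all tested compounds plus 3 SD, cutoff set per screening run, cut at about 20% in these data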;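 also: peak over basal fluorescence ratio from a 100 s FLIPR kinetic read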
V1R ag counter – activates human V1a receptor in oxytocin agonist counter-screen; activation, % at 3 µM; CHO-V1R cells, Fluo-8 calcium fluorescence, agonist mode; 0% DMSO, 100% 3 nM vasopressin; hit rate 0.25% among 320,000; P37288;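 active = activation above the mean activation of all tested compounds plus 3 SD, per screening run, cut at about 20% in these data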;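 also: signal is peak over basal fluorescence ratio across a 100 second FLIPR read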
Target sequence (P37288 whole entry, looked up): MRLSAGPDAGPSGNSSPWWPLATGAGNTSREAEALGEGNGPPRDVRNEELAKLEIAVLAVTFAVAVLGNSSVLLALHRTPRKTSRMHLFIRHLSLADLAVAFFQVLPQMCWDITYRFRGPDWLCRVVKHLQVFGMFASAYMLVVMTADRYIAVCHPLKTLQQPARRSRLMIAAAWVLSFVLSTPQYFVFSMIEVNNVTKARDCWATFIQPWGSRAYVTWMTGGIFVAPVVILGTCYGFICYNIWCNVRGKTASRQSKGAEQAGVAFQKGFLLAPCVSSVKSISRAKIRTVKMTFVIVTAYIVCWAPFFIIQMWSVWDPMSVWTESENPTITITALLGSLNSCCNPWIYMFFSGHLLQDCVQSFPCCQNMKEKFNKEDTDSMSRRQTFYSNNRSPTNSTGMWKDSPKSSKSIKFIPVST
TRPML3 agonist – human mucolipin-3 channel agonism | Q8TDD5 | HEK293 TRPML3-YFP, Fluo-8 calcium fluorescence; 100% = the carbachol control signal | activation, % at 3 µM | hit rate 0.29% among 220,000 | AID 1448;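 active = activation above its plate's cutoff, the mean activation of the plate's test wells plus 3 SD, cut at about 12% in these data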
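Material: TRPML3-YFP stable HEK293 cells | Dosing: One concentration, 3 µM nominal, 0.3% DMSO | Timing: 125 s total fluorescence read per well | Technique: Fluo-8 calcium dye fluorescence, ex 470-495, em 515-575 nm | Measure: Percent activation from peak-to-basal fluorescence ratio, scaled between DMSO and carbachol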
OXTR potentiate – potentiates the human oxytocin receptor response; CHO-OTR cells, Fluo-8 calcium fluorescence, potentiator mode; 0% = oxytocin EC15, 100% = EC100; P30559; hit rate 0.061% among 320,000; activation, % at 3 µM;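 active = activation above that plate's cutoff, the mean activation of tested compounds plus 3 SD, cut at about 6.6% in these data, passing the limit was not always enough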
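Dosing: Single dose, 3.0 µM nominal final compound concentration | Material: Human OTR in CHO cells | Technique: Kinetic Fluo-8 calcium fluorescence | Benchmarks: EC15 oxytocin alone as 0%, 75 nM oxytocin as 100% | Probe or stimulus: Oxytocin at about EC15, sub-maximal agonist stimulus | Incubation: Compound 6 min at room temperature before oxytocin, 100 s read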
TRPN1 counter – zebrafish TRPN1 agonism as TRPML3 agonist counter-screen; shares compounds with TRPML3 agonist; HEK293 zebrafish TRPN1-YFP, Fluo-8 calcium fluorescence; scaled: carbachol wells 100%, DMSO wells 0%; activation, % at 3 µM; hit rate 10% among 310;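 active = mean activation over replicates above a set limit taken from the earlier TRPN1 channel primary screen, cut at about 19% in these data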
TRPML3 ag conf – human TRPML3 agonism, confirmation | AID 1526 | activation, % at 3 µM | shares compounds with TRPML3 agonist | HEK293 TRPML3-YFP, Fluo-8 calcium fluorescence; 100% set by carbachol, 0% by DMSO | hit rate 80% among 310;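 active = activation above a set limit derived from the earlier primary screen, cut at about 12% in these data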
A number is an active result; n = inactive; x = no result shown. Sampled rows, rich in hits. Any-hit rate of the full collection: about 0.59%.

SMILES | zfTRPN1 agonist | OXTR agonist | V1R ag counter | TRPML3 agonist | OXTR potentiate | TRPN1 counter | TRPML3 ag conf
CCC(O)C1CCN(C(=O)c2ccc(OC3CCN(Cc4ccccn4)CC3)cc2)CC1 (centres undefined) | x | n | n | x | n | x | x
O=C1CCC([N+](=O)[O-])C(c2ccccc2F)N1 (centres undefined) | x | n | n | x | n | x | x
N#C/C(=N/Nc1ccccc1[N+](=O)[O-])C(N)=S | n | n | n | 11.9 | n | 19.8 | n
COc1ccc(OC)c(-c2oc3ccccc3c(=O)c2O)c1 | n | n | n | n | n | x | x
O=C(NCCCNC(=O)c1cc(Cl)ccc1Cl)c1ccccn1 | x | n | n | x | n | x | x
COc1ccc(CCN(C)C(=O)Cn2c(=O)oc3ccccc32)cc1OC | x | n | n | x | n | x | x
CC(c1ccccc1)N(NC(=O)C(O)(c1ccccc1)c1ccccc1)C(=O)c1ccccc1 (centres undefined) | n | n | n | 12.7 | n | n | 65.0
COC(=O)C1=C(C)N(Cc2ccccc2)C(=O)N[C@H]1c1cccc(C(F)(F)F)c1 | x | n | n | x | n | x | x
OCCCc1nc2n(n1)C(c1ccccc1)C=C(c1ccc(F)cc1)N2 (centres undefined) | n | n | n | n | n | x | x
COCC(COS(N)(=O)=O)C(C)C (centres undefined) | x | n | n | x | n | x | x
COc1ccc(C(=O)CSc2nnc(-c3ccc(C)cc3)o2)cc1 | n | n | n | n | n | x | x
CC(=O)Nc1cccc(C(=O)/C=C/c2ccc(N(C)C)cc2)c1 | 44 | 195 | 132 | 20 | n | x | x
Cc1cc(S(=O)(=O)Nc2ccc(C(=O)NCC3(N(C)C)CCCCC3)cc2)ccc1F | x | n | n | x | n | x | x
Cc1ccc(S(=O)(=O)NC2CCCCC2)c2nsnc12 | n | n | n | 11.5 | n | n | 12.1
O=S(=O)(Oc1ccccc1N1CCCCC1)c1ccccc1 | n | n | n | 12.8 | n | n | 13.5
COc1ccc(NS(=O)(=O)c2ccc(OC)c(N(C)S(=O)(=O)c3ccc(Cl)cc3)c2)cc1 | n | n | n | 68.9 | n | n | 34.4
C=C(C)CN1CCN(S(=O)(=O)c2ccc(C)c(N(C)S(=O)(=O)c3ccc(C)cc3)c2C)CC1 | n | n | n | 59.8 | n | n | 77.7
CC(C)CC1NC(=O)N(CC(=O)N(C)C2CCCCC2)C1=O (centres undefined) | x | n | n | x | n | x | x
COc1ccc(-c2csc(NC(=O)c3ccccc3NS(=O)(=O)c3ccc(F)c(F)c3)n2)cc1 | n | n | n | 13.0 | n | 27.1 | 17.0
O=C(N/N=C/c1cc(Cl)cc(Cl)c1O)c1ccncc1 | 24 | 29 | 28 | n | n | x | x
Cc1ccc(S(=O)(=O)N2CCc3ccccc3C2CN2C(=O)c3ccccc3C2=O)cc1 (centres undefined) | n | n | n | 22.5 | n | n | 13.3
CCN(CC)c1ccc2cc(-c3nc(-c4ccc(OC)cc4)cs3)c(=O)oc2c1 | 64.0 | 453.8 | 296.6 | 66.6 | n | x | x
CCOc1ccccc1N1CCN(S(=O)(=O)c2ccc(F)c(F)c2)CC1 | n | n | n | n | n | x | x
O=S(=O)(c1cnc(Cl)c(Br)c1)N1CCc2ccccc21 | n | n | n | 14.2 | n | n | 50.0
COc1ccccc1C1CN=NC12CCCc1ccccc1C2=O (centres undefined) | n | n | n | 24.1 | n | n | 91.1
CCN(CC)c1ccc2cc(-c3nnc(-c4ccccc4)o3)c(=O)oc2c1 | n | 42 | 50 | 12 | n | 248 | 177
CCCCCCCCC(NC(=O)c1ccc(C#N)cc1)C(=O)NCCC (centres undefined) | x | n | n | x | n | x | x
O=C(O/N=C1\CCCCC1c1ccc([N+](=O)[O-])cc1[N+](=O)[O-])c1c(F)cccc1F (centres undefined) | n | n | n | 56.7 | n | n | n
CCCc1nnc(NC(=O)CN2C(=O)c3ccccc3C2=O)s1 | n | n | n | n | n | x | x
